Series [1] has as its target T1, D(4) dopamine receptor (Homo sapiens) (UniProt P21917).
T1 sequence (whole entry): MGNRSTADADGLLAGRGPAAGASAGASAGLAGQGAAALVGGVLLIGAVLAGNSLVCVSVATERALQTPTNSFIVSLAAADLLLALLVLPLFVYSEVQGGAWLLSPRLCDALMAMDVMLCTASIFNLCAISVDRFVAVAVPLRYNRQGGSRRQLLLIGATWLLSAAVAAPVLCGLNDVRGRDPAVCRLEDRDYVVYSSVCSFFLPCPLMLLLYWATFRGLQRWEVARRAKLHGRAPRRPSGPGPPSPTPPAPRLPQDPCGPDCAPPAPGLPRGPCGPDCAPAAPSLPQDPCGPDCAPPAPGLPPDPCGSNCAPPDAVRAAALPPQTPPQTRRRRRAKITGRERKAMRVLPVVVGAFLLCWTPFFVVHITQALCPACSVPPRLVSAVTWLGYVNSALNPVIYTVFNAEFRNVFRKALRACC
The series is described as follows: Compound at 1 uM was tested for the inhibition of radioligand [3H]spiperone binding to recombinant human Dopamine receptor D4. Summed up:
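Recombinant human D4.7 in CHO cell membranes; [3H]spiperone for 120 min at 25 °C, pH 7.4 Tris-HCl/NaCl/EDTA; haloperidol (10 μM) for nonspecific binding. Compound at 1 μM, percent inhibition determined in duplicate; filtration, scintillation counting.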

For series [2], the target named is Alpha-2A adrenergic receptor (Homo sapiens, UniProt P08913). The series is described as follows: Binding affinity towards recombinant human alpha-2A adrenergic receptor was determined using [3H]MK-912 as radioligand. The essentials: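 Membranes from CHO cells expressing recombinant human α2a receptor; competition with [3H]MK912, 60 min at 25 °C, in 50 mM Tris-HCl/150 mM NaCl/5 mM EDTA pH 7.4. Nonspecific binding defined with 10 μM WB4101. Filtration, washing, scintillation counting. IC50 by nonlinear regression, Ki via Cheng–Prusoff; mean ± SEM of three independent experiments.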
Chain of Alpha-2A adrenergic receptor (P08913 whole entry): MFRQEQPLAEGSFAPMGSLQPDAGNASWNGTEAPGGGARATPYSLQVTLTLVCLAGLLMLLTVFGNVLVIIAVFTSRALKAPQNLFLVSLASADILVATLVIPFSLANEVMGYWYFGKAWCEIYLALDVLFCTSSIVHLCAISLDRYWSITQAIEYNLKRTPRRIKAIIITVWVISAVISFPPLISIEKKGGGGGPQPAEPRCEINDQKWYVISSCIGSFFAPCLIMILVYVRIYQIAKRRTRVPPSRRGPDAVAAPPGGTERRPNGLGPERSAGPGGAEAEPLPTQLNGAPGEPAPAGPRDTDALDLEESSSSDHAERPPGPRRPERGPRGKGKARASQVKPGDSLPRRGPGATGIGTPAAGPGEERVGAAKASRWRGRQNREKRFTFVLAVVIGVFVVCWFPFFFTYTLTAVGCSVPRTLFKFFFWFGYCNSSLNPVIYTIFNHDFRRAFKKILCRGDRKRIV

Series [3] addresses Dihydropyridine-sensitive L-type Ca2+ channel (Rattus norvegicus, UniProt P22002+P27732+Q02485). The series is described as follows: Inhibition of [3H]nitrendipine binding to Dihydropyridine-sensitive L-type [Ca2+] channel in rat cerebral cortex at 10 uM. Format: tissue-based. The settings on record: probe [3H]nitrendipine. The essentials: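 Rat cerebral cortex membranes as source of dihydropyridine-sensitive L-type Ca2+ channels; [3H]nitrendipine, 25 °C for 90 min, pH 7.4 Tris-HCl/NaCl/EDTA; 1 μM nifedipine for nonspecific binding. Percent inhibition at the single compound concentration given in each line; filtration, scintillation counting.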

For series [4], the target named is Voltage-gated L-type calcium channel (Rattus norvegicus, UniProt P22002+Q02485+P27732). The series is described as follows: Inhibition of [3H]nitrendipine binding to phenylalkylamine-sensitive [Ca2+] L-type channels in rat cerebral cortex. Format: tissue-based.
The target of series [5] is 5-hydroxytryptamine receptor 1A (Homo sapiens, UniProt P08908). The series is described as follows: Binding affinity towards recombinant human 5-hydroxytryptamine 1A receptor was determined using [3H]8-OH-DPAT as radioligand. The essentials:
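Human 5-HT1A receptor expressed in CHO cells, membranes used. [3H]8-OH-DPAT, 60 min at 25 °C in Tris-HCl/NaCl/EDTA buffer, pH 7.4. Metergoline (10 μM) gave nonspecific binding. Filtered, scintillation counted. Ki from IC50 (nonlinear regression) by Cheng–Prusoff, mean ± SEM of three independent experiments.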

The subject of series [6] is Alpha-1D/Alpha-1A adrenergic receptor (Homo sapiens). The series is described as follows: Ratio of binding affinity towards Alpha1d to Alpha-1A.

Chain of 5-hydroxytryptamine receptor 1A (P08908 whole entry): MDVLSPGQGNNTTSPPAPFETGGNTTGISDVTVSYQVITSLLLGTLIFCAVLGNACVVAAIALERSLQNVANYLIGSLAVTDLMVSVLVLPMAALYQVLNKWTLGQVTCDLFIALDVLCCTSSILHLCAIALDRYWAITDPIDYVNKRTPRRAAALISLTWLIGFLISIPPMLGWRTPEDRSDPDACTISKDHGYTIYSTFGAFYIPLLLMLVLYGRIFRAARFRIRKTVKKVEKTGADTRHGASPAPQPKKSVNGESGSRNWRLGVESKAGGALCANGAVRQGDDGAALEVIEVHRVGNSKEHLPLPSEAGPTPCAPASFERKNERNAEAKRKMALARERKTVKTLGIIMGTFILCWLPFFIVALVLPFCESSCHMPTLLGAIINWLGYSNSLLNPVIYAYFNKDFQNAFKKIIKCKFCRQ

For `Cc1ccc(N2C(=O)c3ccc(C(=O)NC[C@H](O)CN4CCN(c5ccccc5OC(C)C)CC4)cc3C2=O)cc1`, the inhibition in series [1] is 50%.
Turning to `CCOc1ccccc1OCCN[C@H](C)Cc1ccc(OC)c(S(N)(=O)=O)c1` [TAMSULOSIN], the Ki in series [2] was 63 nM.
Regarding `CC(C)Oc1ccccc1N1CCN(C[C@@H](O)CNC(=O)c2ccc3c(c2)C(=O)N(c2ccc(N(C)C)cc2)C3=O)CC1`, the inhibition at 10 µM in series [3] was 53%. The Ki in series [4] stood at 760 nM; in series [5], 15 nM.
In the case of `Cc1ccc(N2C(=O)c3ccc(C(=O)NCCCN4CCN(c5ccccc5OC(C)C)CC4)cc3C2=O)cc1`, the Ratio in series [6] is 231.

These data come from ChEMBL document CHEMBL1133729, “Design, synthesis, and structure-activity relationships of phthalimide-phenylpiperazines: a novel series of potent and selective alpha(1)(a)-adrenergic receptor antagonists” (J Med Chem, 2000).
